Reference: ChEMBL document CHEMBL2396530, “In vitro and in vivo evaluation of polymethylene tetraamine derivatives as NMDA receptor channel blockers” (Bioorg Med Chem Lett, 2013)
Calls of active or inactive are those of the source. No cut-off for these calls is given here.

Tests used:
Mus musculus [1] = test: Antithrombotic activity in photochemically-induced thrombosis C57B/L mouse model assessed as decrease in brain infarction size at 1 to 10 mg/kg, iv after 24 hrs; format: functional, organism-based
[2] = target: Glutamate NMDA receptor; GRIN1/GRIN2A (Homo sapiens, UniProt Q05586+Q12879); test: Antagonist activity at recombinant GluN1/GluN2A receptor (unknown origin) expressed in Xenopus laevis oocytes assessed as inhibition of glycine/glutamate-induced inward current at -70mV by two-electrode voltage clamp assay; format: cell-based, Oocyte
Chain of Glutamate NMDA receptor; GRIN1/GRIN2A (Q12879 whole entry, other chains not shown): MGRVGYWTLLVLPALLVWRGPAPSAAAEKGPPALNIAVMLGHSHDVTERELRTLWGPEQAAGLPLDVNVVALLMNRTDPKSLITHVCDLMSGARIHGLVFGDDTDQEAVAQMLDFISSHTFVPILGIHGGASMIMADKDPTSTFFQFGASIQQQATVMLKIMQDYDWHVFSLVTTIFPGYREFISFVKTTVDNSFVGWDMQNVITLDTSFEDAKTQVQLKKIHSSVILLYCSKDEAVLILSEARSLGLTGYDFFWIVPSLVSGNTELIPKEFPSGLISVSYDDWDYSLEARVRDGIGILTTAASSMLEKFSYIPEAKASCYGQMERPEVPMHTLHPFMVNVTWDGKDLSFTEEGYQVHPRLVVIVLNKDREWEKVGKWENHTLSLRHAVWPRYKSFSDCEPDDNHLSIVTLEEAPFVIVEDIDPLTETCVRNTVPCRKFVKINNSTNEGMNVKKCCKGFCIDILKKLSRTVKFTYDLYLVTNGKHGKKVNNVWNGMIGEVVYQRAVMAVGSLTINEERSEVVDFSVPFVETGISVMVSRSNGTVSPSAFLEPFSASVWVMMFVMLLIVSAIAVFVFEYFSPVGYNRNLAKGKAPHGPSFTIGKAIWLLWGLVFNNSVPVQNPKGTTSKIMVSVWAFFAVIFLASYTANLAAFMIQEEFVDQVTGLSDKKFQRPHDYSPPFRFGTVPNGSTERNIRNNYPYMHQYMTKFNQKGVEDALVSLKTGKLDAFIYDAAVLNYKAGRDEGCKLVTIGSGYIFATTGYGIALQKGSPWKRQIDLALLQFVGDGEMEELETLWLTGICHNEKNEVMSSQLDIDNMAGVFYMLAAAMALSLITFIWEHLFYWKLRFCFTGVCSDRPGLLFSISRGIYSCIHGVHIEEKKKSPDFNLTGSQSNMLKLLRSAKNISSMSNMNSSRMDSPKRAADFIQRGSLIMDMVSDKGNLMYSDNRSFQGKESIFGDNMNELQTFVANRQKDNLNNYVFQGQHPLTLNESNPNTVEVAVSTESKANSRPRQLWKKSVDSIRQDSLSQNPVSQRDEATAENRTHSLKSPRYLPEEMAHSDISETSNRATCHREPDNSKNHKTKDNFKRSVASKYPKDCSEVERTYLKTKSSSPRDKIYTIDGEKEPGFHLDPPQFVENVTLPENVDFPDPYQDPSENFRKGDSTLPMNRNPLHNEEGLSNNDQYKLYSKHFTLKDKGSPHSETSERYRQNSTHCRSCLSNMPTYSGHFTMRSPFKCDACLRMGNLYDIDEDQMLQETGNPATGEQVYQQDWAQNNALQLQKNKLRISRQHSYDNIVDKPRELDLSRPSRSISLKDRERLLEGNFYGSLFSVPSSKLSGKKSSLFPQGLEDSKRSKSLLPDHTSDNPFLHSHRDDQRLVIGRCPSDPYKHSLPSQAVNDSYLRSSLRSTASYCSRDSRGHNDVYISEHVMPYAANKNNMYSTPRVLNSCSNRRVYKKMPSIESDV
Procedure, shortened: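 Xenopus oocytes injected with GluN1 plus GluN2A cRNA at 1:5 ratio (0.1–4 ng GluN1 plus 0.5–20 ng GluN2A). Two-electrode voltage clamp at -70 mV. Receptors activated by superfusing glycine and glutamate (10 µM). Inward currents recorded. Concentration–inhibition curves built from 5 concentrations per compound to give IC50.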

Mus musculus [3] = test: Antithrombotic activity in photochemically-induced thrombosis C57B/L mouse model assessed as decrease in brain infarction size at 10 mg/kg, iv after 24 hrs; format: functional, organism-based; design: dose 10 mg/kg
Mus musculus [4] = test: Antithrombotic activity in photochemically-induced thrombosis C57B/L mouse model assessed as decrease in brain infarction size at 0.4 mg/kg, iv after 24 hrs; format: functional, organism-based; design: dose 0.4 mg/kg

Row | SMILES | Activity (Mus musculus [1]) | IC50 [2] | Activity (Mus musculus [3]) | Activity (Mus musculus [4])
1 | COc1ccccc1CNCCCCCCCCNCCCCCCNCCCCCCCCNCc1ccccc1OC | inactive | 0.257 µM | – | –
2 | CC12CC3CC(C)(C1)CC(N)(C3)C2 | – | – | Active | –
3 | c1ccc(C(CNCCCCCCNCCCCCCCCNCCCCCCNCC(c2ccccc2)c2ccccc2)c2ccccc2)cc1 | inactive | 0.011 µM | – | –
4 | COc1ccccc1CNCCCCCNCCCCCCCCCCNCCCCCNCc1ccccc1OC | inactive | 0.0893 µM | – | –
5 | COc1ccccc1CNCCCCCNCCCCCCNCCCCCNCc1ccccc1OC | – | 0.315 µM | – | Active
6 | c1ccc(C(CNCCCCCCNCCCCCCCCCCCCNCCCCCCNCC(c2ccccc2)c2ccccc2)c2ccccc2)cc1 | inactive | 0.0042 µM | – | –
7 | COc1ccccc1CNCCCCCCNCCCCCCCCNCCCCCCNCc1ccccc1OC [METHOCTRAMINE] | inactive | 0.138 µM | – | –
